Tests used:
[1] = Cytotoxicity against human HG23 cells measured after 72 hrs by […] CytoTox-96 non-radioactive assay; format: cell-based
Norovirus = test: Antiviral activity Norovirus infected in human HG23 cells assessed as decrease in viral RNA level measured after 48 hrs by qRT-PCR analysis; format: functional, cell-based; settings: HG23, 48 h
Procedure, shortened: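 Norwalk virus replicon-bearing HG23 cells, confluent and semi-confluent, exposed 48 h to compound (up to 100 μM) or DMSO (<0.1%) in medium. Total RNA extracted, viral genome quantified by real-time qRT-PCR; EC50 derived from concentration-response data.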

[2] = Inhibition of Norovirus 3CL protease preincubated for 30 mins followed by addition of Edans-DFHLQ/GP-Dabcyl as substrate measured after 1 hr by FRET assay
Procedure, shortened: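 Protease preincubated 30 min at 37°C with serially diluted compound or DMSO in 20 mM HEPES pH 8, 200 mM NaCl, 0.4 mM EDTA, 60% glycerol, 6 mM DTT; Edans-DFHLQ/GP-Dabcyl substrate then added. Fluorescence (ex 360/em 460 nm) read 1 h later; background (substrate, no protease) subtracted; IC50 from variable-slope dose-response fit.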

| Structure (SMILES) | EC50 (Norovirus) [nM] | IC50 [2] [nM] | CC50 at 72 h [1] [nM] |
| --- | --- | --- | --- |
| O=C1NCC[C@H]1C[C@H](NC(=O)[C@H](CC1CCCCC1)NS(=O)(=O)c1cccc(Cl)c1)C(O)S(=O)(=O)O (stereo partly specified) | 1900 | 5700 | > 100000 |
| O=C1NCC[C@H]1C[C@H](NC(=O)[C@H](CC1CCCCC1)NS(=O)(=O)c1ccc(-c2ccccc2)cc1)C(O)S(=O)(=O)O (stereo partly specified) | 1200 | 1100 | > 100000 |
| O=C[C@H](C[C@@H]1CCNC1=O)NC(=O)[C@H](CC1CCCCC1)NS(=O)(=O)CCN1C(=O)c2ccccc2C1=O | 2300 | 2500 | > 100000 |
| O=C[C@H](C[C@@H]1CCNC1=O)NC(=O)[C@H](CC1CCCCC1)NS(=O)(=O)c1ccc(-c2ccccc2)cc1 | 1300 | 1300 | > 100000 |
| O=C[C@H](C[C@@H]1CCNC1=O)NC(=O)[C@H](CC1CCCCC1)NS(=O)(=O)CCc1ccccc1 | 700 | 1800 | > 100000 |
| O=C1NCC[C@H]1C[C@H](NC(=O)[C@H](CC1CCCCC1)NS(=O)(=O)CCN1C(=O)c2ccccc2C1=O)C(O)S(=O)(=O)O (stereo partly specified) | 2100 | 2600 | > 100000 |
| CCCCCCCCCCOC(=O)N[C@@H](CC1CCCCC1)C(=O)N[C@H](C=O)C[C@@H]1CCNC1=O | 100 | 300 | 32100 |
| O=C(N[C@@H](CC1CCCCC1)C(=O)N[C@@H](C[C@@H]1CCNC1=O)C(O)S(=O)(=O)O)OCCc1cccc(Cl)c1 (stereo partly specified) | 100 | 500 | 46700 |
| O=C[C@H](C[C@@H]1CCNC1=O)NC(=O)[C@H](CC1CCCCC1)NS(=O)(=O)c1cccc(Cl)c1 | 2300 | 5500 | > 100000 |
| O=C[C@H](C[C@@H]1CCNC1=O)NC(=O)[C@H](CC1CCCCC1)NS(=O)(=O)c1ccccc1 | 9500 | 8500 | > 100000 |
| O=C[C@H](C[C@@H]1CCNC1=O)NC(=O)[C@H](CC1CCCCC1)NS(=O)(=O)c1ccc(Cl)cc1 | 3500 | 5800 | > 100000 |
| CCCCCCCCCCOC(=O)N[C@@H](CC1CCCCC1)C(=O)N[C@@H](C[C@@H]1CCNC1=O)C(O)S(=O)(=O)O (stereo partly specified) | 200 | 400 | 34500 |
| O=C[C@H](C[C@@H]1CCNC1=O)NC(=O)[C@H](CC1CCCCC1)NS(=O)(=O)Cc1ccc(Cl)cc1 | 2400 | 1800 | > 100000 |
| O=C1NCC[C@H]1C[C@H](NC(=O)[C@H](CC1CCCCC1)NS(=O)(=O)c1ccc(F)cc1)C(O)S(=O)(=O)O (stereo partly specified) | 2100 | 6200 | > 100000 |

Continued by falling EC50 (Norovirus), values first:

| EC50 (Norovirus) [nM] | IC50 [2] [nM] | Structure (SMILES) | CC50 at 72 h [1] [nM] |
| --- | --- | --- | --- |
| 12300 | 13500 | O=C1NCC[C@H]1C[C@H](NC(=O)[C@H](CC1CCCCC1)NS(=O)(=O)c1ccccc1)C(O)S(=O)(=O)O (stereo partly specified) | > 100000 |
| 8500 | 10400 | O=C[C@H](C[C@@H]1CCNC1=O)NC(=O)[C@H](CC1CCCCC1)NS(=O)(=O)c1cccs1 | > 100000 |
| 8100 | 8500 | O=C1NCC[C@H]1C[C@H](NC(=O)[C@H](CC1CCCCC1)NS(=O)(=O)c1cccs1)C(O)S(=O)(=O)O (stereo partly specified) | > 100000 |
| 7200 | 5100 | O=C1NCC[C@H]1C[C@H](NC(=O)[C@H](CC1CCCCC1)NS(=O)(=O)c1ccc(Cl)cc1)C(O)S(=O)(=O)O (stereo partly specified) | > 100000 |
| 4300 | 4300 | O=C1NCC[C@H]1C[C@H](NC(=O)[C@H](CC1CCCCC1)NS(=O)(=O)Cc1ccccc1)C(O)S(=O)(=O)O (stereo partly specified) | > 100000 |
| 4100 | 4500 | O=C[C@H](C[C@@H]1CCNC1=O)NC(=O)[C@H](CC1CCCCC1)NS(=O)(=O)Cc1ccccc1 | > 100000 |
| 2200 | 1200 | O=C1NCC[C@H]1C[C@H](NC(=O)[C@H](CC1CCCCC1)NS(=O)(=O)Cc1ccc(Cl)cc1)C(O)S(=O)(=O)O (stereo partly specified) | > 100000 |
| 2000 | 4800 | O=C[C@H](C[C@@H]1CCNC1=O)NC(=O)[C@H](CC1CCCCC1)NS(=O)(=O)c1ccc(F)cc1 | > 100000 |
| 1100 | 2300 | O=C[C@H](C[C@@H]1CCNC1=O)NC(=O)[C@H](CC1CCCCC1)NS(=O)(=O)CCc1cccc(Cl)c1 | > 100000 |
| 800 | 1900 | O=C1NCC[C@H]1C[C@H](NC(=O)[C@H](CC1CCCCC1)NS(=O)(=O)CCc1cccc(Cl)c1)C(O)S(=O)(=O)O (stereo partly specified) | > 100000 |
| 800 | 2100 | O=C1NCC[C@H]1C[C@H](NC(=O)[C@H](CC1CCCCC1)NS(=O)(=O)CCc1ccccc1)C(O)S(=O)(=O)O (stereo partly specified) | > 100000 |
| 300 | 1200 | CCCCCCCCS(=O)(=O)N[C@@H](CC1CCCCC1)C(=O)N[C@H](C=O)C[C@@H]1CCNC1=O | 33800 |
| 300 | 1600 | O=C(N[C@@H](CC1CCCCC1)C(=O)N[C@@H](C[C@@H]1CCNC1=O)C(O)S(=O)(=O)O)OCCOCc1ccccc1 (stereo partly specified) | > 100000 |
| 200 | 1600 | COc1ccc(OCCCS(=O)(=O)N[C@@H](CC2CCCCC2)C(=O)N[C@@H](C[C@@H]2CCNC2=O)C(O)S(=O)(=O)O)cc1 (stereo partly specified) | > 100000 |
| 200 | 1100 | CCCCCCCCS(=O)(=O)N[C@@H](CC1CCCCC1)C(=O)N[C@@H](C[C@@H]1CCNC1=O)C(O)S(=O)(=O)O (stereo partly specified) | 35400 |
| 200 | 2100 | O=C[C@H](C[C@@H]1CCNC1=O)NC(=O)[C@H](CC1CCCCC1)NC(=O)OCCOCc1ccccc1 | > 100000 |
| 200 | 1800 | COc1ccc(OCCCS(=O)(=O)N[C@@H](CC2CCCCC2)C(=O)N[C@H](C=O)C[C@@H]2CCNC2=O)cc1 | > 100000 |
| 100 | 600 | O=C[C@H](C[C@@H]1CCNC1=O)NC(=O)[C@H](CC1CCCCC1)NC(=O)OCCc1cccc(Cl)c1 | 43200 |
